Results of several laboratories.
Each line is one published result; the experiments were not run side by side.
Target: Fibroblast growth factor receptor 4 (FGFR4, Homo sapiens, UniProt P22455)

SMILES	assay	setting	measurement	value
COCc1c(-c2cc3cc(C)cc(OC)c3s2)c2c(N)ncnn2c1CN1CCNC(=O)C1	cell-free assay, competition with immobilised ligand	1 µM	inhibition	99.9%
Cn1cncc1[C@](O)(COc1ccc(C#N)cc1-c1ccc(OC(F)(F)F)cc1)c1ccc(C#N)cc1	cell-free assay, competition with immobilised ligand	1 µM	remaining binding	100%
O=c1[nH]c2ccccc2n1C1CCN(Cc2ccc(-c3[nH]c4cc5ncnc5cc4nc3-c3ccccc3)cc2)CC1	cell-free assay	0.5 µM	remaining signal	97.2%
N#CC1(c2ccccn2)CCN(Cc2cc(C(=O)O)c(=O)n3ccccc23)CC1	cell-free assay, competition with immobilised ligand	1 µM	remaining binding	100%
C#Cc1n[nH]c2c(-c3cn([C@@H](C)c4ccccc4)c(=O)[nH]c3=O)cc(F)cc12	enzyme activity, inhibitor	0.1 µM	inhibition	0%
Cn1cc(-c2cccc(N3CCc4c(sc5c4CC(C)(C)C5)C3=O)c2CO)cc(Nc2ccncn2)c1=O	enzyme activity, inhibitor	1 µM	inhibition	-2%
Cc1nn(C)cc1-c1nc2c(N3CCN(Cc4ccc(Cl)cc4)CC3)c(Cl)cnc2[nH]1	binding, competition with immobilised ligand	1 µM	remaining binding	68%
Nc1ncc(-c2nc(N3CCOCC3)nc(N3CCOCC3)n2)c(C(F)F)n1	cell-free assay, competition with immobilised ligand	10 µM	remaining binding	100%
COc1cc(Nc2ncc(F)c(Nc3ccc4c(n3)NC(=O)C(C)(C)O4)n2)cc(OC)c1OC	binding, competition with immobilised ligand	10 µM	inhibition	97%
C#Cc1n[nH]c2c(-c3cn([C@@H](C)c4ccccn4)c(=O)[nH]c3=O)cc(F)cc12	enzyme activity, inhibitor	0.1 µM	inhibition	7.2%
Cn1cc(-c2cc(F)cc(N3CCn4c(cc5c4CCCC5)C3=O)c2CO)cc(Nc2ccc(N3CCN(C4COC4)CC3)cn2)c1=O	enzyme activity, inhibitor	0.1 µM	inhibition	2%
CC(C)(C)c1cc(C=C(C#N)C#N)cc(Br)c1O	enzyme activity, inhibitor	0.5 µM	remaining activity	98%
COc1ncccc1-c1cnn2ccc(N3CCN(C(=O)OC(C)C)CC3)nc12	binding, competition with immobilised ligand	1 µM	remaining binding	60%
